ChEMBL document CHEMBL3244380, “Preparation and antitumor activity of 1-aryl-3,3-dimethyltriazene derivatives” (1977)

Tests used:
Type in all cases: functional
Settings in all cases: TLX-5, ip, 72 h, route intraperitoneal
[1] = Antitumor activity against mouse TLX5 cells allografted in CBA/LAC mouse assessed as increase in life span at 160 mg/kg, ip from day 3 to 7 from tumor inoculation relative to control
Procedure, shortened: (§1)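 TLX5 lymphoma cells implanted subcutaneously in the inguinal region of female CBA/LAC mice. Drug given as a freshly made solution in acetone–arachis oil 10/90 (v:v), intraperitoneally once daily from day 3 to 7 after tumour inoculation. Five animals per dose level, ten controls. Read-out was %ILS over controls, with analysis of variance used for significance.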

[2] = Antitumor activity against mouse TLX5 cells allografted in CBA/LAC mouse assessed as increase in life span at 20 mg/kg, ip from day 3 to 7 from tumor inoculation relative to control; procedure, shortened: as §1
[3] = Antitumor activity against mouse TLX5 cells allografted in CBA/LAC mouse assessed as increase in life span at 40 mg/kg, ip from day 3 to 7 from tumor inoculation relative to control; procedure, shortened: as §1
[4] = Antitumor activity against mouse TLX5 cells allografted in CBA/LAC mouse assessed as increase in life span at 10 mg/kg, ip from day 3 to 7 from tumor inoculation relative to control; procedure, shortened: as §1
[5] = Antitumor activity against mouse TLX5 cells allografted in CBA/LAC mouse assessed as increase in life span at 80 mg/kg, ip from day 3 to 7 from tumor inoculation relative to control; procedure, shortened: as §1
[6] = Antitumor activity against mouse TLX5 cells allografted in CBA/LAC mouse assessed as increase in life span at 5 mg/kg, ip from day 3 to 7 from tumor inoculation relative to control; procedure, shortened: as §1
[7] = Antitumor activity against mouse TLX5 cells allografted in CBA/LAC mouse assessed as increase in life span at 2.5 mg/kg, ip from day 3 to 7 from tumor inoculation relative to control; procedure, shortened: as §1
[8] = Antitumor activity against mouse TLX5 cells allografted in CBA/LAC mouse assessed as increase in life span at 12.5 mg/kg, ip from day 3 to 7 from tumor inoculation relative to control; procedure, shortened: as §1
[9] = Antitumor activity against mouse TLX5 cells allografted in CBA/LAC mouse assessed as increase in life span at 400 mg/kg, ip from day 3 to 7 from tumor inoculation relative to control; procedure, shortened: as §1
[10] = Antitumor activity against mouse TLX5 cells allografted in CBA/LAC mouse assessed as increase in life span at 25 mg/kg, ip from day 3 to 7 from tumor inoculation relative to control; procedure, shortened: as §1
[11] = Antitumor activity against mouse TLX5 cells allografted in CBA/LAC mouse assessed as increase in life span at 50 mg/kg, ip from day 3 to 7 from tumor inoculation relative to control; procedure, shortened: as §1
[12] = Antitumor activity against mouse TLX5 cells allografted in CBA/LAC mouse assessed as increase in life span at 200 mg/kg, ip from day 3 to 7 from tumor inoculation relative to control; procedure, shortened: as §1
[13] = Antitumor activity against mouse TLX5 cells allografted in CBA/LAC mouse assessed as increase in life span at 100 mg/kg, ip from day 3 to 7 from tumor inoculation relative to control; procedure, shortened: as §1
[14] = Antitumor activity against mouse TLX5 cells allografted in CBA/LAC mouse assessed as increase in life span at 6.25 mg/kg, ip from day 3 to 7 from tumor inoculation relative to control; procedure, shortened: as §1
[15] = Antitumor activity against mouse TLX5 cells allografted in CBA/LAC mouse assessed as increase in life span at 3.12 mg/kg, ip from day 3 to 7 from tumor inoculation relative to control; procedure, shortened: as §1
[16] = Antitumor activity against mouse TLX5 cells allografted in CBA/LAC mouse assessed as increase in life span at 800 mg/kg, ip from day 3 to 7 from tumor inoculation relative to control; procedure, shortened: as §1

Structure (SMILES)	ILS at 160 mg/kg [1] [%]	ILS at 20 mg/kg [2] [%]	ILS at 40 mg/kg [3] [%]	ILS at 10 mg/kg [4] [%]	ILS at 80 mg/kg [5] [%]	ILS at 5 mg/kg [6] [%]	ILS at 2.5 mg/kg [7] [%]	ILS at 12.5 mg/kg [8] [%]	ILS at 400 mg/kg [9] [%]	ILS at 25 mg/kg [10] [%]	ILS at 50 mg/kg [11] [%]	ILS at 200 mg/kg [12] [%]	ILS at 100 mg/kg [13] [%]	ILS at 6.25 mg/kg [14] [%]	ILS at 3.12 mg/kg [15] [%]	ILS at 800 mg/kg [16] [%]
CN(C)/N=N/c1ccc(C(=O)NN)cc1	-46	55	57	59	44											
CCCN(CCC)NC(=O)c1ccc(/N=N/N(C)C)cc1		20	-32	0		-3.7	-3.7									
CCCNC(=O)NNC(=O)c1ccc(/N=N/N(C)C)cc1								-1	-44	10	61	49	44			
CCNC(=S)NNC(=O)c1ccc(/N=N/N(C)C)cc1								-1		16	18	-31	55			
CN(C)/N=N/c1ccc(C(=O)N=[N+]=[N-])cc1								4.6		21	46	-72	51	-1		
CN(C)/N=N/c1ccc(C(=O)Nn2cnnc2)cc1								-1	-14	32	47	28	49			
CN(C)/N=N/c1ccc(S(=O)(=O)Nn2cnnc2)cc1								0.9	14	4.6	0.9	16	4.6			
CN(C)/N=N/c1ccc(S(=O)(=O)N(C)C)cc1								0		7.5	9.4	-36	34			
CN(C)/N=N/c1ccc(S(=O)(=O)N(CCCl)CCCl)cc1								-1		0	2.9		-3.7	-3.7	-3.7	
COc1ccc(/C=N/NC(=O)c2ccc(/N=N/N(C)C)cc2)c(OC)c1								1.9	-33	19	48	35	52			
CCOc1ccc(/C=N/NC(=O)c2ccc(/N=N/N(C)C)cc2)cc1								0	63	13	29	65	50			
CN(C)/N=N/c1ccc(C(=O)N/N=C/c2ccccc2)cc1								26	-26	24	49	1.8	36			
CN(C)/N=N/c1ccc(C(=O)N/N=C/c2ccc(Cl)cc2)cc1								4.6	-23	14	40	51	44			
CN(C)/N=N/c1ccc(C(=O)N/N=C/c2ccc(Br)cc2)cc1								7.6	-35	21	52	60	52			
CN(C)/N=N/c1ccc(C(=O)N/N=C/c2ccc(I)cc2)cc1								11		15	40	-38	54			
CN(C)/N=N/c1ccc(C(=O)N/N=C/c2ccccc2[N+](=O)[O-])cc1								44	59	40	49	57	51			
CN(C)/N=N/c1ccc(C(=O)N/N=C/c2ccc([N+](=O)[O-])cc2)cc1								-1	20	-1	8.7	26	16			
CCO/C=N/NC(=O)c1ccc(/N=N/N(C)C)cc1								13		30	43		-27			
CN(C)/N=N/c1ccc(C(=O)NNC(O)c2ccc([N+](=O)[O-])cc2)cc1 (stereo not drawn)									71	6.5	12	83	74			44
CN(C)/N=N/c1ccc(C(N)=O)cc1								14	-61	55	51	3.9	47			
